Source: publication PMC8159881 (ACS nano, 2021)

Assays:
INS-1E cells = experiment: Glucose-stimulated insulin secretion assay; assay type: cell-based
Outline: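 Lentivirally transduced proinsulin-NanoLuc INS-1E cells were plated overnight (37 °C, 5% CO₂), washed, and held 1 h in KRB (HEPES, BSA) with 2.8 mM glucose. They got peptide for 5 min (2 μM; 5 or 10 μM in one set; DMSO mock), then 20 min in KRB with 20 mM glucose, or 2.8 mM as control. Supernatant luciferase read with coelenterazine.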

[1] = Partitioning and budding in phase-separated GUVs; conditions: for inward budding from the Ld phase of phase-separated GUVs: 10 μM Cy-5-labeled peptide, 30 min
Outline: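 Peptide was applied to the GUVs for 30 min before imaging. Fluorescein at 0.3 μM was added to the external buffer to mark true inward budding, seen as fluorescein-containing intraluminal vesicles.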

Substance: Cy5-CVWSLFNTLFM [AH(59-68)]
- binding to the plasma membrane of INS-1E cells (INS-1E cells; cells pretreated with peptide): effectively bound to the plasma membrane

Substance: Cy5-DHVVWSLFNTLFMNPC [AH(56-71)]
- binding of peptide to GUVs in the absence of cholesterol (Inward budding; GUVs without cholesterol): not affected
- inward budding of GUVs without cholesterol containing DOPE (Inward budding; GUVs without cholesterol, DOPE 20 mol%): could be rescued
- inward budding of GUVs without cholesterol (Inward budding; peptide added to GUVs without cholesterol): failed to induce efficient inward budding
- inward budding from the Ld phase of phase-separated GUVs [1]: caused inward budding from this domain

Substance: Cy5-LVWHMFLSDNFTNPV [Scrambled AH(56-71)]
- inward budding from the Ld phase of phase-separated GUVs [1]: failed to cause inward budding from this phase

Substance: FITC-Ahx-DHVVWSLFNTLFMNPC(PAL)CLGF [AH(56-75)]
- phase partitioning in phase-separated GUVs ([1]; fluorescently-tagged peptide palmitoylated at Cys71): clearly partitioned to the Ld phase and appeared to concentrate at the phase boundary

Substance: lyso-PC [LPC, reference compound]
- budding of GUV membrane on addition of lipid (Inward budding; LPC titrated on preformed GUVs containing POPC and cholesterol): outward budding of the GUV membrane in an LPC dose-dependent manner
- glucose-stimulated insulin secretion (INS-1E cells; cells pretreated with 20 μM LPC): promoted insulin secretion
